Bioassay records (PubChem BioAssay)
NTR1 ag – activates human neurotensin receptor 1; P30989; NTR1-U2OS beta-arrestin-GFP spot imaging, agonist mode; activation, % at 20 µM; 330,000 compounds, 0.17% hits; AID 493036;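 active means activation at or above 40% of the spot to cytoplasm intensity ratio, with at least 20 cells analyzed; inconclusive means wells under 20 cells, flagged as cytotoxic or low count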;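 further: 0% = DMSO without peptide and 100% = 100 nM NTR1 peptide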
Target sequence (P30989 whole entry, looked up): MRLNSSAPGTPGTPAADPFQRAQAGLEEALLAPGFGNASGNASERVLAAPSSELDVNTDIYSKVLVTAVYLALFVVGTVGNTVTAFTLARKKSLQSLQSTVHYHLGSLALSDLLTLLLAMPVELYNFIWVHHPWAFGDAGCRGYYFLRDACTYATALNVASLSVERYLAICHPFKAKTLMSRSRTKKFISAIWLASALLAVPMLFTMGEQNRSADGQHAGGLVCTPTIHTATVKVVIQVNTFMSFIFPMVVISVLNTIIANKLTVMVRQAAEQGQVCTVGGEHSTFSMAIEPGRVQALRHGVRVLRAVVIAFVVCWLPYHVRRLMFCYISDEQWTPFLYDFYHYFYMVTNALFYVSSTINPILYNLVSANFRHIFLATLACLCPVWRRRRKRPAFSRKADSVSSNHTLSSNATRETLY
B2AR ag – activates human beta-2 adrenergic receptor causing internalization; P07550; Am2.2-beta2AR cells, FAP receptor internalization, flow cytometry; response, % (no concentration beside the values); 340,000 compounds, 0.43% hits;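 active means response above a set limit, near 3 SD of response in nonfluorescent compounds, cut at about 42% in these data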
H9c2 TAG inh – inhibitors of triacylglycerol accumulation; H9c2 cells, Nile Red lipid (TAG) fluorescence; cells loaded with 200 µM oleic acid; inhibition, % at 12.5 µM; 230,000 compounds, 0.66% hits;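 active means pattern-corrected inhibition of lipid staining of at least 50% with the nuclear-stain viability signal not falling by more than 50%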;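 further: 0% = DMSO wells and 100% = triacsin C control wells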
Arr AP2 block – human beta-arrestin and AP2 interaction inhibition. FITC-arrestin peptide / GST-AP2 beads, flow cytometry; AP2 beta2 appendage carries R879A mutation. inhibition, % at 10 µM. 340,000 compounds, 0.31% hits. AID 504490;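 active means inhibition above a set limit, near 3 SD of compounds lacking own fluorescence, cut at about 54% in these data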;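 further: plate controls were DMSO wells for no effect and 5 µM unlabelled arrestin peptide for full effect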
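Material – AP2 appendage R879A on GSH beads · Buffer or medium – PBS with 0.05% Tween 20 and 0.1% BSA · Probe or stimulus – fluorescein-tagged arrestin peptide at 50 nM final · Incubation – compound with beads 12 min RT, then probe 1 h RT · Detection – high-throughput flow cytometry of beads, ex 488, em 535 nm · Evaluation – percent response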
Hep lipid drop – hepatic lipid droplet formation modulation; AML12 mouse hepatocytes, oleate lipid droplets, BODIPY imaging; inhibition, % at 6.5 µM; 240,000 compounds, 0.4% hits;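 active means lipid droplet intensity inhibited by at least 50%, with more than 500 cells counted; inconclusive means wells with under 300 cells, treated as cytotoxic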
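System: AML12 hepatocytes (mouse). Probe or stimulus: oleic acid at 100 µM to induce lipid droplet formation. Times: overnight treatment with compound plus oleate. Detection: Image-based BODIPY and DAPI two-channel analysis. Evaluation: percent inhibition of filter-corrected integrated lipid droplet intensity per well.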
GRK2 aptamer HTS – blocks RNA aptamer binding to human GRK2; bead flow cytometry, FAM-aptamer displacement from GRK2; P25098; inhibition of aptamer binding, % at 10 µM; AID 488847; 330,000 compounds, 0.59% hits;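 active means inhibition of aptamer binding above 40%, roughly 3 SD of noise, on plates passing a quality check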;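 further: median bead fluorescence of bound FAM aptamer so fluorescent compounds give negative values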
Starred values were filed as active, the others as inactive; ? = inconclusive; . = no result shown; ! = not confirmed by another sample. Only some compounds are listed: those with a hit (about 2% of all), similar ones and a draw of the others.

SMILES	NTR1 ag	B2AR ag	H9c2 TAG inh	Arr AP2 block	Hep lipid drop	GRK2 aptamer HTS
CCOc1cc(/C=C2\COc3ccccc3C2=O)cc(Br)c1OCC(=O)N(C)C	36.5	55.0*	.	-19.0	-10.6	9.0
COc1ccc(-c2csc(NC(=O)CSc3nnc(Nc4ccccc4C)s3)n2)cc1	-0.7	0.1	49.2	-29.2	?	0.0
Oc1cc(-c2ccc(N3CCCCC3)nc2)cc2cccnc12	8.0	9.9	104.0*	11.3	.	2.0
O[C@@H]1[C@@H](O)C=C2CCN3Cc4cc5c(cc4[C@H]1C23)OCO5 (some centres not stated)	14.3	60.7*	74.0	24.9	.	0.0
O=C1Nc2ccc(Br)cc2/C1=C/C(=O)c1ccc2c(c1)OCO2	55.4*	54.7*	0.5	-18.1	2.1	2.0
COc1ccc(C2(CNC(=O)/C=C\c3ccco3)CCCC2)cc1OC	0.8	-7.5	11.9	10.6	-5.1	48.0*
O=C(NC(=S)Nc1ccccn1)c1ccccc1	0.3	-2.6	.	-1.3	60.9*	5.0
C#CCOCCOCCOCCNc1nc(N2CCN(C(=O)CCCCCCCCCCNC(=O)Cn3cc(C[C@@H](C)O)nn3)CC2)nc(N2CCN(C(=O)CCCCCCCCCCNC(=O)[C@@H]([C@H](C)CC)n3cc(CCCCCN)nn3)CC2)n1	20.1	95.4*	34.2	36.1	.	0.0
C/C(=C\C(=O)c1ccc(Br)cc1)NCc1ccccc1	1.7	46.4*	-23.5	-0.3	15.5	0.0
Cc1cc(C)nc(NN2C(=O)/C(=C/c3ccc(O)cc3)SC2=S)n1	-1.1	-9.7	.	26.2	.	84.0*
CN1C/C(=C/c2ccccc2[N+](=O)[O-])C(=O)/C(=C\c2ccccc2[N+](=O)[O-])C1	.	17.1	69.4*	2.0	.	.
CCOc1cc2[nH]c(=O)n(CCc3ccc(OC)c(OC)c3)c(=O)c2cc1OCC	2.4	5.2	58.6*	29.8	.	0.0
CCn1cc(C(=O)NN)c(=O)c2cc(F)c(N3CCOCC3)cc21	-0.6	5.8	.	8.7	-22.1	1.0
Cc1ccc(C)c(S(=O)(=O)N2CCCC2CNC(=O)C(=O)NC2CCCC2)c1 (configuration not stated)	-0.2	60.6*	-12.9	17.3	.	1.0
CC(Cl)C(=O)Nc1c2c(nn1-c1ccccc1)CSC2 (configuration not stated)	-1.9	1.9	.	17.4	-24.7	0.0
O=C(/C=C/c1ccc2c(c1)OCO2)NCCSCc1c(Cl)cccc1Cl	4.1	76.9*	.	16.0	-9.4	1.0
O=C(O)C[C@H]1c2cc(F)ccc2S(=O)(=O)N1C1CCCCC1	-0.1	-0.9	-20.8	-2.4	.	0.0
C=CCn1c(N)c(C(=O)Nc2ccc(C)c(C)c2)c2nc3ccccc3nc21	-0.9	3.2	53.6*	15.8	.	0.0
Cc1ccc(Cl)cc1NC1=C/C(=N\S(=O)(=O)c2cccs2)c2ccccc2C1=O	29.9	44.9*!	19.6	3.0	-7.4	0.0
CN(C)CCNC(=O)c1cccc2nc3c(ccc4ccccc43)nc12	.	-5.1	50.8*	-3.5	.	.
O=C(COC(=O)c1ccc[nH]c1=O)Nc1cc(S(=O)(=O)N2CCCCCC2)ccc1Cl	0.3	-1.6	-2.3	-6.3	.	.
CCOC(=O)N1CCN(C(=O)C2CCN(C(=O)c3ccccc3C)CC2)CC1	.	48.7*	-14.8	-4.0	.	.
O=Cc1cc2ccccc2nc1SCc1ccc(Cl)cc1	32.1	45.5*	-59.4	23.9	.	0.0
CCOc1ccc(CCNC(=O)c2cc3sccc3n2C)cc1OCC	2.3	3.8	.	-0.3	101.0*	0.0
Nc1ccc(S(=O)(=O)c2ccc(N)nc2)cc1	.	.	3.3	.	.	.
SMILES	NTR1 ag	B2AR ag	H9c2 TAG inh	Arr AP2 block	Hep lipid drop	GRK2 aptamer HTS
O=S(=O)(Nc1ccc(-c2cn3ccccc3n2)cc1)c1ccccc1	-0.1	-8.2	2.8	25.2	-4.6	0.0
COc1ccc2cc3c(N)nn(C(=O)c4ccc(Cl)c([N+](=O)[O-])c4)c3nc2c1	3.3	27.2	.	1.6	-3.0	57.0*
COC(CNC(=O)c1ccc2c3c(onc13)-c1ccccc1C2=O)OC	-1.1	48.3*	8.4	42.0	14.4	5.0
Cc1cccc2[nH]c3c(N4CC=C(c5ccc(F)cc5)CC4)ncnc3c12	20.2	5.2	-18.7	10.5	-29.6	0.0
COc1ccc(NC(=O)CN(C)C(=O)c2cc(-c3ccco3)nc3ccccc23)cc1	0.1	6.0	4.9	1.7	.	76.0*
O=C(CC1NCCN(Cc2ccccc2)C1=O)Nc1ccccc1 (configuration not stated)	1.3	-4.5	-5.6	12.8	0.9	5.0
C/C(=N\NC(=O)c1ccc(N2CCCC2=O)cc1)c1ccccc1	-0.9	-18.4	.	-1.9	-6.5	2.0
COc1cccc(NC(=O)Nc2ccc(C(C)(C)C)cc2)c1	24.6	6.1	-1.8	-4.2	3.2	.
CC(=O)Nc1ccc2nc(NC(=O)c3ccc([N+](=O)[O-])s3)sc2c1	0.8	.	.	.	-14.1	87.0*
CCCCN(C)C(=O)CCCCn1c(=O)[nH]c2cc(OCC)c(OCC)cc2c1=O	0.0	-5.1	51.1*	-1.2	.	0.0
CSc1cccc(CN2CCC(Oc3ccc(C(=O)N4CCCCC4)cc3)CC2)c1	0.6	-4.1	-7.0	17.0	-41.1	0.0
CCOc1ccc(S(=O)(=O)Nc2ccc(C(=O)NCC3(N4CCCCC4)CCCCC3)cc2)cc1	0.5	1.9	-1.1	3.8	.	0.0
O=C(NC1CCN(Cc2ccccc2)CC1)c1cn(-c2ccccc2)nc1-c1cccnc1	2.0	1.9	-3.6	28.3	.	0.0
CCC(C)NC(=S)N(Cc1cc2cc(C)ccc2n2nnnc12)CC(C)(C)NC(C)C (configuration not stated)	0.8	25.8	.	15.9	-9.2	2.0
COc1cc(CN2CCCC(N3CCN(c4ccc(F)cc4)CC3)C2)ccc1F (configuration not stated)	2.5	4.7	.	3.1	-9.1	0.0
Cn1c(N)c(C(=O)COC(=O)/C=C/c2cccc(Cl)c2)c(=O)n(C)c1=O	5.8	-0.2	-8.6	6.8	.	0.0
CC(C)c1ccc(/C=C(\c2nc3ccccc3[nH]2)S(=O)(=O)c2ccccc2)cc1	24.6	42.2*	.	-4.5	54.4*	14.0
CCOC(=O)[C@@H]1[C@H]2COc3ccccc3[C@@H]2N2C(=O)N(c3ccc(F)cc3)C(=O)[C@]12C	-3.2	-2.5	-1.0	4.3	.	0.0
CCOc1cc(/C=N/NC(=O)c2cc(-c3cccc(OC)c3)nc3ccccc23)ccc1O	1.2	10.2	13.3	39.9	.	0.0
